The source made the active and inactive calls.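 How the source made its calls: active means mean EC50 of 20 µM or lower; inactive means the rest.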
Biological target: CHO-CHOP luciferase reporter, UPR activation, luminescence
Assay: PERK-eIF2a-CHOP apoptotic UPR arm activators, SAR follow-up, CHO-CHOP cells, luminescence (AID 540312)
In short: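 Schedule: 16–18 h cell rest, then 6 h compound treatment, 37 °C / System: CHO-CHOP cells with stably transfected luciferase reporter of PERK-eIF2a-CHOP pathway / Measured by: Steady-Glo luminescence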

`O=C(Nc1nc2c(F)cc(F)cc2s1)c1ccccn1` gave an EC50 of 7.22 µM.

`Fc1cc(F)c2nc(NCc3ccccn3)sc2c1` was tested, and the EC50 was > 80 µM (inactive).

Compound `O=C(Nc1ccc(S(=O)(=O)c2ccccc2)cc1)c1ccc([N+](=O)[O-])o1` has an EC50 of 1.09 µM.

With `O=C(Nc1nc2c(F)cc(F)cc2s1)c1ccncc1` the EC50 was > 80 µM (inactive).

With `O=C(Nc1ccc(S(=O)(=O)N2CCCCC2)cc1)c1ccc([N+](=O)[O-])o1` the EC50 was 1.75 µM.

`O=C(Nc1nc2c(F)cc(F)cc2s1)c1cccnc1` was tested, and the EC50 was > 80 µM (inactive).

In the case of `O=C(Nc1ccc(S(=O)(=O)N2CCOCC2)cc1)c1ccc([N+](=O)[O-])cc1`, the EC50 is reported as > 80 µM (inactive).

Compound `O=C(Nc1nc2ccc(F)cc2s1)c1ccccn1` has an EC50 of 12.6 µM.

`CC1CN(S(=O)(=O)c2ccc(NC(=O)c3ccco3)cc2)CC(C)O1` (stereo unspecified) was tested, and the EC50 was > 80 µM (inactive).

For `O=C(Nc1ccc(S(=O)(=O)N2CCCC2)cc1)c1ccc([N+](=O)[O-])o1`, the EC50 was 0.742 µM.

In the case of `O=C(Nc1nc2c(Cl)cc(Cl)cc2s1)c1ccccn1`, the EC50 is reported as 10.6 µM.

With `O=C(Nc1ccc(S(=O)(=O)N2CCOCC2)cc1)c1ccc([N+](=O)[O-])s1` the EC50 was 13.5 µM.

For `O=C(Nc1nc2ccccc2s1)c1cccnc1`, the EC50 was > 80 µM (inactive).

For `O=C(Nc1nc2ccccc2s1)c1ccccn1`, the EC50 was > 80 µM (inactive).

With `O=C(Nc1cccc(S(=O)(=O)N2CCOCC2)c1)c1ccco1` the EC50 was > 80 µM (inactive).

For `CC1(C)CCN(S(=O)(=O)c2ccc(NC(=O)c3ccc([N+](=O)[O-])o3)cc2)CC1`, the EC50 was 0.494 µM.

With `O=C(Nc1ccc(S(=O)(=O)N2CCOCC2)cc1)c1ccc(Br)o1` the EC50 was > 80 µM (inactive).

`O=C(Nc1ccc(S(=O)(=O)C2CCCCC2)cc1)c1ccc([N+](=O)[O-])o1` showed an EC50 of 0.676 µM.

In the case of `O=C(Nc1ccc(S(=O)(=O)N2CCOCC2)cc1)c1ccco1`, the EC50 is reported as > 80 µM (inactive).

For `O=C(Nc1ccc(S(=O)(=O)N2CCOCC2)cc1)c1ccccc1`, the EC50 was > 80 µM (inactive).

With `O=C(Nc1ccc(S(=O)(=O)N2CCNCC2)cc1)c1ccc([N+](=O)[O-])o1` the EC50 was “inactive”.

`O=C(Nc1nc2c(F)cccc2s1)c1ccccn1` showed an EC50 of 5.83 µM.

`O=C(Nc1nc2ccccc2s1)c1ccncc1` was tested, and the EC50 was > 80 µM (inactive).

`O=C(Nc1nc2c(F)cc(F)cc2s1)c1ccccc1` was tested, and the EC50 was > 80 µM (inactive).

In the case of `Cc1ccc(C(=O)Nc2ccc(S(=O)(=O)N3CCOCC3)cc2)o1`, the EC50 is reported as > 80 µM (inactive).

For `O=C(Nc1ccc(S(=O)(=O)N2CCOCC2)cc1)c1cccs1`, the EC50 was > 80 µM (inactive).

Work on `CC1CCN(S(=O)(=O)c2ccc(NC(=O)c3ccc([N+](=O)[O-])o3)cc2)CC1` yielded an EC50 of 0.541 µM.

With `O=C(Nc1ccc(C(=O)N2CCOCC2)cc1)c1ccco1` the EC50 was > 80 µM (inactive).

With `O=C(Nc1ccc(S(=O)(=O)N2CCC(O)CC2)cc1)c1ccc([N+](=O)[O-])o1` the EC50 was 2.02 µM.

With `Cc1cc(C)c2nc(NC(=O)c3ccccn3)sc2c1` the EC50 was 7.56 µM.

In the case of `O=C(Nc1ccc(S(=O)(=O)N2CCOCC2)cc1)c1ccc([N+](=O)[O-])o1`, the EC50 is reported as 2.28 µM.
